Only some compounds are listed: those with a hit (about 4.2% of all), similar ones and a draw of the others.
TAAR1 ag: human TAAR1 agonism. 360,000 tested, 0.99% active. activation, % at 3 µM. AID 624467. CHO RD-HGA16 TAAR1, Fluo-8 calcium fluorescence; vehicle wells 0%, saturating PEA agonist 100%;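 active = activation above the mean activation of all test compounds in the run plus 3 SD, cut at about 38% in these data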
Target sequence (Q96RJ0 whole entry, looked up): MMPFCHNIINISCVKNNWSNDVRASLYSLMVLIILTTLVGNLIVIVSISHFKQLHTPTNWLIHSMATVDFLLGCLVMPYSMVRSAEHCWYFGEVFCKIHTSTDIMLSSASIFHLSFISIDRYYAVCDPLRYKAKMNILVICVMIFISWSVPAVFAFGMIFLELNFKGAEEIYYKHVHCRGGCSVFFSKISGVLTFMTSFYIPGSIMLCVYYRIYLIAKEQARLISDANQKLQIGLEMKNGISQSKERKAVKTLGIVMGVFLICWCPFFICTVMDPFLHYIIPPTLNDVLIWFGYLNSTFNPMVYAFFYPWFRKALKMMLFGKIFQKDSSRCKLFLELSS
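Assay system – CHO-derived RD-HGA16 cells with stable Gα16 and human TAAR1 · Compound dosing – one-point dosing at 3 µM (nominal) · Incubation – 17-24 h seeding, 75 min 37 °C dye, 30 min RT · Measured by – kinetic Fluo-8 calcium fluorescence · Control set – DMSO vehicle as 0%, PEA at EC100 as 100% · Repeats – single well for each compound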
OX1R antag-1: blocks the human orexin 1 receptor | O43613 | CHO/OX1R cells, Fluo-8 calcium fluorescence, orexin A | inhibition, % at 5 µM | 330,000 tested, 0.43% active;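 active = inhibition above its plate's threshold, mean inhibition of all tested compounds on the plate plus 3 SD, cut at about 37% in these data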;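 also: 0% = orexin A challenge wells and 100% = SB-334867-A antagonist wells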
CHO parental Ca: signal in parental CHO cells, OX1R antagonist counter-screen | 330,000 tested, 0.63% active | parental CHO-K1, ATP-induced calcium, Fluo-8 fluorescence | AID 463079 | inhibition, % at 5.6 µM;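 active = inhibition above that plate's mean sample inhibition plus 3 SD, cut at about 26% in these data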;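 also: 0% = ATP-challenged DMSO wells and 100% = DMSO wells without ATP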
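Assay system – parental CHO cells · Reagent – ATP stimulus · Detection – intracellular calcium via Fluo-8 no-wash fluorescent dye · Evaluation – percent inhibition of ATP-evoked calcium rise, normalized to controls · Controls – ATP wells versus no-ATP DMSO wells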
TAAR1 antagonist: antagonists of human TAAR1 | Q96RJ0 | CHO RD-HGA16 TAAR1, Fluo-8 calcium fluorescence, antagonist | inhibition, % at 3 µM | 360,000 tested, 1.5% active | AID 624466;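 active = inhibition above a per-plate cutoff, the mean inhibition of test compounds on that plate plus 3 SD, cut at about 49% in these data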;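 also: 0% = DMSO plus EC80 beta-PEA response and 100% = DMSO alone without agonist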
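Assay system: RD-HGA16 CHO cells with stable hTAAR1 and Gα16 / Reagent: EC80 β-phenethylamine stimulus / Doses: 3 µM, single point / Timing: dye loading 75 min at 37 °C, then 30 min room temperature / Measured by: Fluo-8 intracellular calcium dye fluorescence, real-time kinetic reads / Controls: vehicle wells and EC80 agonist wells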
OX1R antag-2: blocks the human orexin 1 receptor. inhibition, % at 6.6 µM. 330,000 tested, 1.8% active. OX1R-expressing cells, FRET antagonist read-out; in the data active = inhibition mostly above about 38%, no sharp cut-off; inactive = mostly below about 40%;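 also: 0% = agonist challenge alone and 100% = reference antagonist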
GalR3 antagonist: human GalR3 antagonism | O60755 | HEK293 GalR3-CNG cAMP membrane potential fluorescence; galR3 body fused to GalR1 C-terminus | inhibition, % at 3 µM | 360,000 tested, 0.44% active;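 active = inhibition above the screen-wide average plus 3 SD, cut at about 13% in these data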;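 also: forskolin and galanin both at EC90 stimulate the cells; cAMP rise reported by CNG channel membrane potential dye signal; 0% = forskolin plus galanin with DMSO and 100% = forskolin alone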
Target sequence (O60755 1-299 limits assumed): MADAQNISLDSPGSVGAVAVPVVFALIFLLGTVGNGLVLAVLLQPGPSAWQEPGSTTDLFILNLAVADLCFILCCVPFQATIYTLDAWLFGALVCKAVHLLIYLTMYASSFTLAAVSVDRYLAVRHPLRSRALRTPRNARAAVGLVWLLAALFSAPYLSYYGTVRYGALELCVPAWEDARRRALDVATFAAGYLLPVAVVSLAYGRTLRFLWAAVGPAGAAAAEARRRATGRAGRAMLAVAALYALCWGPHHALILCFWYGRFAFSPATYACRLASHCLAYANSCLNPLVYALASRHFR
OX1R Fluo8 conf: confirmation of human orexin 1 receptor antagonists; shares compounds with OX1R antag-1; CHO/OX1R cells, orexin A calcium Fluo-8 fluorescence; inhibition, % at 5 µM; 1,100 tested, 38% active; AID 492963; in the data active = inhibition above about 29%;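 also: 0% = agonist challenge alone and 100% = reference antagonist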
CHO Ca counter: counter-screen: parental CHO calcium response change, triplicate; 1,100 tested, 9.3% active; inhibition, % at 5.6 µM; parental CHO-K1, ATP-induced calcium, Fluo-8 fluorescence; shares compounds with OX1R antag-1; AID 492965;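 active = inhibition above a per-plate limit, the mean inhibition of that plate's test compounds plus 3 SD, cut at about 25% in these data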;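 also: 0% = ATP challenge with DMSO and 100% = DMSO without ATP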
* marks the source's active call; other numbers are inactive results; . = not tested or not shown.

SMILES	TAAR1 ag	OX1R antag-1	CHO parental Ca	TAAR1 antagonist	OX1R antag-2	GalR3 antagonist	OX1R Fluo8 conf	CHO Ca counter
NC(=O)c1ccccc1OCc1nnc(-c2ccccc2Br)o1	4	-22	-15	10	15	-9	.	.
CCOc1cc(/C=N/n2c(C)nc3ccccc3c2=O)ccc1O	3	-22	-9	-20	15	-8	.	.
CCOC(=O)C1(CC2CC2)CCN(C(=O)c2cc(C)nc3ccc(CC)cc23)CC1	15	-29	-32	29	7	-4	.	.
C/C(=N\Nc1ccc(C(F)(F)F)cn1)c1ccc(S(=O)(=O)NCc2ccco2)cc1	2	30	-15	36	35	-4	4	0
Cc1cccc(C)c1NC(=O)CN(C)C(=O)C1CCN(c2ncnc3sc(C)c(C)c23)CC1	5	-29	-31	2	11	-1	.	.
Nc1c(C(O)(C(F)(F)F)C(F)(F)F)cc(C(O)(C(F)(F)F)C(F)(F)F)c2ccccc12	.	28	7	.	25	.	-6	-1
Cc1noc(C)c1C(=O)OCC(=O)c1cc(C)n(Cc2ccccc2Cl)c1C	14	49*	23	29	24	-5	9	13
NC(=O)Cc1nc(-c2ccc(F)cc2)cs1	9	-4	0	8	0	-5	.	.
CCOC(=O)c1sc(N)nc1C(C)(C)C	6	41	-10	-12	20	-7	-2	1
Cc1ccn2c(NCc3ccccc3)c(-c3cccc(SC4CCCCC4)c3)nc2c1	4	56	15	48	32	-1	18	-4
O=C(CSc1ncnc2c1cnn2CCc1ccccc1)Nc1cccc(C(F)(F)F)c1	15	61*	24	60*	38	0	-8	-9
CCOC(=O)c1c(NC(=O)CN2C(=O)NC3(CCCCCC3)C2=O)sc(C)c1-c1ccc(C)cc1	3	-16	-18	-33	12	-2	.	.
CC1(c2ccc(OC(F)F)cc2)NC(=O)N(CC(=O)Nc2ccc(N3CCCCC3)cc2)C1=O (configuration not stated)	50*	18	14	44	-1	-1	62*	32*
COc1cccc(CNC(=O)c2cccc(S(=O)(=O)N3CCN(c4ccc(F)cc4)CC3)c2)c1	21	24	12	26	22	-3	26	3
CC(=O)Nc1ccc(NC(=O)c2cc(-c3cc(C)cc(C)c3O)n[nH]2)cc1	4	-19	5	20	5	-12	.	.
O=C(Cc1cccs1)NCc1ccc2c(c1)OCO2	2	2	-14	9	7	-1	.	.
O=C(Nc1csc([N+](=O)[O-])c1)Nc1ccccc1Cl	10	35	3	23	44	2	1	42*
CCOc1ccc(CCNC(=O)c2ccc3c(=O)[nH]c4c(C(=O)NC(C)C)sc(=S)n4c3c2)cc1	3	-23	-12	2	10	-6	.	.
Cc1ccc(NC(=O)c2nc[nH]c2C(=O)NCCCCCNC(=O)OC(C)(C)C)cc1	13	-41	-33	26	10	-6	.	.
S=C1NNC2(CC3CC2C2CCCC32)NN1 (configuration not stated)	-1	-17	-10	5	10	-6	.	.
CCOC(=O)C1(CCCc2ccccc2)CCN(C(=O)c2n[nH]c(CC)c2C)CC1	5	.	.	1	.	-9	.	.
CC(C)(C)NC(=O)CN(C(=O)CNC(=O)c1cccs1)c1ccccc1F	2	-23	1	-12	10	-10	.	.
Cc1c(NC(=O)c2cccc(-c3cc4ccccc4oc3=O)c2)cccc1-c1nc2ncccc2o1	10	32	-19	43	67	-3	24	-16
COc1ccc2c(c1)CC(N1CCN(C)CC1)c1cc(OC)ccc1S2 (configuration not stated)	17	45*	19	1	16	-12	21	11
CCOC(=O)[C@@H](C)N(Cc1ccc(OC)cc1)S(=O)(=O)N(Cc1ccccc1)[C@H](C(=O)OC)C(C)C	2	50*	7	15	9	-8	7	58*
SMILES	TAAR1 ag	OX1R antag-1	CHO parental Ca	TAAR1 antagonist	OX1R antag-2	GalR3 antagonist	OX1R Fluo8 conf	CHO Ca counter
CCCCNC(=S)NNc1c(Cl)cc(Cl)cc1Cl	-2	-17	7	-20	20	-2	.	.
CC(C)CC(NC(N)=O)C(=O)NCCc1ccc(Cl)cc1 (configuration not stated)	1	-19	-19	-1	9	-1	.	.
COc1ccc(/C=c2\sc3nc(-c4ccccc4OC)nn3c2=O)c(OC)c1	13	43*	-2	5	16	-2	90*	18
COc1c(C)cc(Br)cc1C(=O)Nc1ccc(Cc2ccncc2)cc1	0	31	18	22	41	-4	-9	-5
CCC(C)NS(=O)(=O)c1ccc(S(=O)(=O)N(CC(=O)Nc2ccccc2)Cc2ccco2)cc1 (configuration not stated)	14	49*	-1	22	4	2	0	-5
O=C(OCC(=O)N1CCCCC1)c1cc(=O)[nH]c2ccccc12	-2	-21	-8	-38	20	-7	.	.
COc1ccc(NS(=O)(=O)c2ccc(SC)cc2)cc1	11	57*	1	-6	7	-4	2	5
CCCCNC(=O)c1cc2c(=O)n3cccc(C)c3nc2n(Cc2ccccc2)c1=N	-3	-27	-16	-10	11	-1	.	.
CC1(C(=O)Nc2ccc3c(c2)OCCO3)CCN1C(=O)c1ccccc1CCc1ccccc1 (configuration not stated)	0	.	.	26	.	-7	.	.
COc1ccccc1C(=O)COC(=O)c1ccc(N(C)C)cc1	8	30	0	23	34	-5	9	19
COc1ccc(C[C@H]2CN3C(=NC[C@H]3Cc3ccccc3)N2CCNC(=O)c2ccc(C)c(Br)c2)cc1	.	32	8	.	13	.	32*	-4
CC(C)(C)c1cc(C(=O)CCN2CCOCC2)cc(C(C)(C)C)c1O	4	37	22	18	2	-12	-3	-19
Cc1onc(-c2ccccc2)c1-c1nc2cc(Cl)ccc2c(=O)o1	0	-14	-9	-30	11	-2	.	.
CCOC(=O)Cc1n[nH]c(=O)c2ccccc12	9	-2	-7	2	13	-2	.	.
Cc1ccc(NC(=O)COC(=O)c2cccc(C)c2[N+](=O)[O-])cc1S(=O)(=O)N1CCCCC1	6	44*	21	32	4	-4	14	9

Screening data from PubChem BioAssay.
